ChEMBL document CHEMBL3421570, “Combinatorial Libraries As a Tool for the Discovery of Novel, Broad-Spectrum Antibacterial Agents Targeting the ESKAPE Pathogens” (J Med Chem, 2015)
Active and inactive are the calls of the source.

What was measured:
Type in all cases: functional
[1] = system: Enterococcus faecium; experiment: Antimicrobial activity against Enterococcus faecium assessed as inhibition of microbial growth after 24 hrs
In short: (§1)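 Broth microdilution against multidrug-resistant clinical ESKAPE isolates. Overnight cultures (TSB for Gram-positives, LB for Gram-negatives) diluted 1:1000 in fresh medium, compound in DMF (≤2.0% DMF) added at decreasing concentrations, 37°C.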

[2] = system: Enterobacter cloacae; experiment: Antimicrobial activity against Enterobacter cloacae assessed as inhibition of microbial growth after 24 hrs; in short: as §1
[3] = system: Staphylococcus aureus; experiment: Antimicrobial activity against Staphylococcus aureus assessed as inhibition of microbial growth after 24 hrs; in short: as §1
[4] = system: Klebsiella pneumoniae; experiment: Antimicrobial activity against Klebsiella pneumoniae assessed as inhibition of microbial growth after 24 hrs; in short: as §1
[5] = system: Acinetobacter baumannii; experiment: Antimicrobial activity against Acinetobacter baumannii assessed as inhibition of microbial growth after 24 hrs; in short: as §1
[6] = system: Pseudomonas aeruginosa; experiment: Antimicrobial activity against Pseudomonas aeruginosa assessed as inhibition of microbial growth after 24 hrs; in short: as §1

Measured: MIC

Cc1cccc(CCN2CCN(CCCC[C@H]3CNC(=N)N3CC3CCC(C)CC3)C2=N)c1 (stereo partly specified)
inactive: all assays above

CCCCCCCN1C(=N)NC[C@@H]1CCCCN1C[C@@H](CCC)N(CCc2cccc(C)c2)C1=N
inactive: all assays above

N=C1NCCN1CCCC[C@H]1CNC(=N)N1CC1CCCCC1
inactive: all assays above

CC[C@H](C)[C@H]1CN(CCCC[C@H]2CNC(=N)N2CC2CCC(C)CC2)C(=N)N1CCc1cccc(C)c1 (stereo partly specified)
inactive: all assays above

CCCCCCCN1C(=N)NC[C@@H]1CCCCN1CCN(CCc2cccc(C)c2)C1=N
inactive: all assays above

CCC(C)CN1CCN(CCCC[C@H]2CNC(=N)N2CC2CCC(C)CC2)C1=N (stereo partly specified)
inactive: all assays above

CC[C@H](C)[C@H]1CN(CCCC[C@H]2CNC(=N)N2CC2CCCCC2)C(=N)N1CCc1cccc(C)c1
inactive: all assays above

CCC[C@@H]1CN(CCCC[C@H]2CNC(=N)N2CC2CCC(C)CC2)C(=N)N1CC(C)CC (stereo partly specified)
inactive: all assays above

CCCCCCCN1C(=N)NC[C@@H]1CCCCN1C[C@H]([C@@H](C)CC)NC1=N
inactive: all assays above

CCCCCCCN1C(=N)NC[C@@H]1CCCCN1C[C@H]([C@@H](C)CC)N(CC(C)CC)C1=N (stereo partly specified)
inactive: all assays above

CCCCCCCN1C(=N)NC[C@@H]1CCCCN1C[C@H]([C@@H](C)CC)N(CCc2cccc(C)c2)C1=N
inactive: all assays above

CCC[C@@H]1CN(CCCC[C@H]2CNC(=N)N2CC2CCCCC2)C(=N)N1
inactive: all assays above

CCCCCCCN1C(=N)NC[C@@H]1CCCCN1C[C@@H](CCC)N(CC(C)CC)C1=N (stereo partly specified)
inactive: all assays above

CCCCCCCN1C(=N)NC[C@@H]1CCCCN1C[C@@H](CCC)NC1=N
inactive: all assays above

CCC(C)CN1CCN(CCCC[C@H]2CNC(=N)N2CC2CCCCC2)C1=N (stereo partly specified)
inactive: all assays above

CCC(C)CN1C(=N)N(CCCC[C@H]2CNC(=N)N2CC2CCC(C)CC2)C[C@@H]1[C@@H](C)CC (stereo partly specified)
inactive: all assays above

CCC[C@@H]1CN(CCCC[C@H]2CNC(=N)N2CC2CCCCC2)C(=N)N1CCc1cccc(C)c1
inactive: all assays above

CCCCCCCN1C(=N)NC[C@@H]1CCCCN1CCN(CC(C)CC)C1=N (stereo partly specified)
inactive: all assays above

CCC[C@@H]1CN(CCCC[C@H]2CNC(=N)N2CC2CCC(C)CC2)C(=N)N1CCc1cccc(C)c1 (stereo partly specified)
inactive: all assays above

Cc1cccc(CCN2CCN(CCCC[C@H]3CNC(=N)N3CC3CCCCC3)C2=N)c1
inactive: all assays above

CCC[C@@H]1CN(CCCC[C@H]2CNC(=N)N2CC2CCC(C)CC2)C(=N)N1 (stereo partly specified)
inactive: all assays above
